This is a sample that favours compounds with a hit; in the whole collection about 2.5% have one here.
TDP2 absorb: human TDP2 enzyme inhibitors, primary screen, biochemical, epi absorbance, recombinant enzyme | 370,000 compounds, 0.34% hits | Tyrosyl-DNA phosphodiesterase 2 (Homo sapiens), O95551 | inhibition, % at 12.8 µM | T5PNP hydrolysis, p-nitrophenol absorbance 415 nm | AID 720702, 2013;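 active means inhibition above the mean of all tested compounds plus 3 SD, set per campaign, cut at about 25% in these data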
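Incubation: 2 h at 37 °C; Test system: recombinant human TDP2; Quantity: enzyme 120 nM; Read-out basis: percent inhibition; Medium: 50 mM Tris-HCl pH 7.5 with Mg2+, KCl, DTT, BSA; Repeats: single replicate; Compound: 12.8 µM single point, 1% DMSO; Signal: epi absorbance; Reagent: 5 mM T5PNP chromogenic substrate; Benchmarks: no-enzyme high, DMSO-plus-enzyme low.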
GSTO1 inh: inhibitors of recombinant GSTO1, primary screen, counter-screen for RBBP9 inhibitor project, biochemical, fluorescence polarization. inhibition, % at 5.96 µM. 300,000 compounds, 1.1% hits. Glutathione S-transferase omega-1 (Homo sapiens), P78417. activity-based probe fluorescence polarization;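 active means inhibition above the campaign mean inhibition plus 3 SD, cut at about 35% in these data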
Target sequence (P78417 whole entry, looked up): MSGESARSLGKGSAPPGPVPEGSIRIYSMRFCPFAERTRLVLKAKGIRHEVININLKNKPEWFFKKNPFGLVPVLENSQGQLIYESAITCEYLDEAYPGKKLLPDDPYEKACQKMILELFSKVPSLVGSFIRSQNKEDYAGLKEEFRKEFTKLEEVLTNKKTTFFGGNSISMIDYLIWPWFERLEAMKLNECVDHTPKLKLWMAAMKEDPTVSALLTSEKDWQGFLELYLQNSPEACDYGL
PAD4 inh: human PAD4 inhibitors, primary screen, biochemical, fluorescence polarization, 1536-well format | Protein-arginine deiminase type-4 (Homo sapiens), Q9UM07 | inhibition, % at 6.36 µM | 330,000 compounds, 0.41% hits | recombinant PAD4, RCA probe fluorescence polarization | AID 485272, 2010;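 active means percent inhibition above a cutoff equal to the mean of all tested compounds plus 3 SD, cut at about 15% in these data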
PRMT1 FP inh: PRMT1 methyltransferase inhibitors, primary screen, biochemical, fluorescence polarization. Protein arginine N-methyltransferase 1 (Homo sapiens), Q99873. inhibition, % at 2.79 µM. AID 652257, 2013. 370,000 compounds, 1.3% hits. recombinant PRMT1, activity-based probe fluorescence polarization;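 active means inhibition above about 21% made by adding two undisclosed values, limit read from the data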
Target sequence (Q99873 whole entry, looked up): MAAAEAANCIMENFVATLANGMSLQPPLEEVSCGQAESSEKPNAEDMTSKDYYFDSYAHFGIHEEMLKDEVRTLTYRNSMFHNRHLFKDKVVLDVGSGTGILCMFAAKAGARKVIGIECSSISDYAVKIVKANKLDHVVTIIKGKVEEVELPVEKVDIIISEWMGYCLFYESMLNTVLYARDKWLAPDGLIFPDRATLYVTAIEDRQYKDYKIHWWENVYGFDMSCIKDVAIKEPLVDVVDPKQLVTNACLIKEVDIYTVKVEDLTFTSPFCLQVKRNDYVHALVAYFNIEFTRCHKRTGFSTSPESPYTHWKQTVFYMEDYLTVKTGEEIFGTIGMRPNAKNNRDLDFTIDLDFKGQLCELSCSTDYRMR
E coli Lon inh: inhibitors of E. coli Lon protease, primary screen, biochemical, fluorescence polarization. inhibition, % at 7.94 µM. 360,000 compounds, 0.42% hits. purified E. coli Lon protease. P0A9M0; in the data active means inhibition above about 13%, passing the limit was not always enough
E coli Lon conf: E. coli Lon protease inhibitor retest, confirmation, biochemical, fluorescence polarization. shares compounds with E coli Lon inh. purified E. coli Lon. inhibition, % at 7.94 µM. 1,400 compounds, 31% hits; in the data active means inhibition above about 16%
PRMT1 inh conf: PRMT1 methyltransferase inhibitors, confirmation, biochemical, fluorescence polarization, triplicate. recombinant His-PRMT1, activity-based probe fluorescence polarization. AID 687036, 2013. shares compounds with PRMT1 FP inh. inhibition, % at 2.79 µM. 3,300 compounds, 42% hits;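 active means mean inhibition across replicates above the hit cutoff derived for the earlier primary screen, cut at about 22% in these data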
Large screens that a line does not name were inactive (follow-up assays come after a bar, where shown).

N#Cc1c(N)sc(=S)c2c1CCCCC2	PRMT1 FP inh 40, E coli Lon inh 20 | E coli Lon conf inactive | PRMT1 inh conf 36
O=C1N/C(=N\c2ccccn2)SC1Cc1ccccc1Cl (centres undefined)	none
CCOc1ccc(N2C(=O)CC(NCC3CCCO3)C2=O)cc1 (centres undefined)	PRMT1 FP inh 79.6, E coli Lon inh 15.8 | E coli Lon conf inactive | PRMT1 inh conf inactive
CC1C(=O)C(C)C(c2ccco2)NC1c1ccco1 (centres undefined)	E coli Lon inh 24.3 | E coli Lon conf inactive
CCOC(=O)C1=C(CSc2nc3c(cc2C#N)CN(C)CC3)OC(N)=C(C#N)C1c1ccncc1 (centres undefined)	PRMT1 FP inh 25, E coli Lon inh 35 | E coli Lon conf inactive | PRMT1 inh conf inactive
O=C1c2cccc3c(N4CCCCC4)ccc(c23)C(=O)N1CCO	PRMT1 FP inh 40, E coli Lon inh 126 | E coli Lon conf inactive | PRMT1 inh conf inactive
CC(C)CNC(=O)OCc1cn(Cc2cc(F)cc(F)c2)nn1	none (no result: GSTO1 inh, PAD4 inh, E coli Lon inh)
O=C1[C@H]2[C@@H](c3ccccc3)N[C@]3(CCCN(Cc4ccco4)C3=O)[C@H]2C(=O)N1Cc1ccccc1	E coli Lon inh 95.8 (no result: GSTO1 inh, PAD4 inh) | E coli Lon conf inactive
CCOC(=O)NC(=O)C(/C=N/c1sccc1C(=O)OC)=C(\C)O	PRMT1 FP inh 45.0, E coli Lon inh 42.0 | E coli Lon conf inactive | PRMT1 inh conf inactive
O=C(C[n+]1ccccc1)N/N=C/c1ccccc1[N+](=O)[O-]	none
COCC(=O)N(C)[C@H]1C[C@H]2c3[nH]c4c(-c5ccc6c(c5)OCO6)cccc4c3CCN2C(=O)[C@H]1[C@H](C)O	none (no result: GSTO1 inh, PAD4 inh, E coli Lon inh)
COc1cc(OCc2ccccc2)c2c(CCC(=O)O)cc(=O)oc2c1	none (no result: GSTO1 inh, PAD4 inh)
Cc1ccc2c(c1)CCCN2CC(=O)N(C)c1c(N)n(Cc2ccccc2)c(=O)[nH]c1=O	PRMT1 FP inh 33, E coli Lon inh 146 (no result: GSTO1 inh) | E coli Lon conf inactive | PRMT1 inh conf inactive
CC(C(=O)OCC(=O)N1CCN(c2ccccc2)CC1)N1C(=O)c2ccccc2C1=O (centres undefined)	none (no result: GSTO1 inh)
Cc1cc[n+](-c2[nH]c(=O)sc2/C=N/NC([S-])=Nc2ccccc2)cc1C	PRMT1 FP inh 56, E coli Lon inh 95 | E coli Lon conf 33 | PRMT1 inh conf 26
Nc1ccc2cc3[nH]c4cc(N)ccc4c3nc2c1	PRMT1 FP inh 156, E coli Lon inh active (no result: GSTO1 inh, PAD4 inh) | E coli Lon conf 146 | PRMT1 inh conf inactive
Cc1ccc(C2C(C(=O)c3cccs3)=C(O)C(=O)N2c2nnc(C)s2)cc1 (centres undefined)	PRMT1 FP inh 69.5, E coli Lon inh 29.3 | E coli Lon conf 60.7 | PRMT1 inh conf 36.0
CN1CC=C2C(C#N)=C(N)C(C#N)(C#N)[C@H](c3cccc(Cl)c3)C2C1 (some centres undefined)	PRMT1 FP inh 26.4, E coli Lon inh 23.4 | E coli Lon conf 16.7 | PRMT1 inh conf inactive
CC(=O)Nc1cc(-c2ccccc2N(C)C)cn2c(-c3cccc(C(F)(F)F)c3)cnc12	PRMT1 FP inh 99.2, E coli Lon inh active (no result: GSTO1 inh, PAD4 inh) | E coli Lon conf inactive | PRMT1 inh conf inactive
CC[C@@]1(O)C(=O)OCc2c1cc1n(c2=O)Cc2cc3c(CN(C)C)c(O)ccc3nc2-1	PRMT1 FP inh 107, E coli Lon inh active | E coli Lon conf active | PRMT1 inh conf 109
O=C(CN1C(=O)C2C3C=CC(C3)C2C1=O)NCc1ccccc1 (centres undefined)	none
CCN1CC=C2C(C1)C(c1ccc(Cl)s1)C(C#N)=C(N)C2(C#N)C#N (centres undefined)	PRMT1 FP inh 30, E coli Lon inh 81 | E coli Lon conf inactive | PRMT1 inh conf 36
CCN1CC=C2C(C#N)=C(N)C(C#N)(C#N)[C@H](c3cccc(OC)c3OC)[C@H]2C1	PRMT1 FP inh 36.8, E coli Lon inh 36.4 | E coli Lon conf inactive | PRMT1 inh conf inactive
Cc1cc(=O)oc2cc(NC(=O)c3cccc(S(=O)(=O)N(C)C)c3)ccc12	none
O=C1CC(NCC2CCCO2)C(=O)N1c1ccc(Cl)cc1 (centres undefined)	none
COc1c(O)cccc1[C@H](O)C1CCN(CCc2ccc(F)cc2)CC1	PRMT1 FP inh 29, E coli Lon inh 71 | E coli Lon conf inactive | PRMT1 inh conf inactive
Cc1ccc(-c2nc3ncccn3c2NC(=O)Nc2ccc(F)cc2)cc1	none (no result: GSTO1 inh, PAD4 inh, E coli Lon inh)
CC(C#N)(NC(=O)CN1CCN(S(=O)(=O)c2ccccc2C#N)CC1)C1CC1 (centres undefined)	none (no result: GSTO1 inh)
O=C(c1ccco1)N1CCN(CCCCOc2cccc3ccccc23)CC1	none
Clc1cccc(NCc2cn3cccnc3n2)c1	E coli Lon inh 17.2 | E coli Lon conf inactive
CCN(CC)c1ccc2nc3ccc(N)cc3[n+](-c3ccccc3)c2c1	PRMT1 FP inh 26, E coli Lon inh 170 (no result: GSTO1 inh, PAD4 inh) | E coli Lon conf 124 | PRMT1 inh conf inactive
O=C(Cn1nnc(-c2ccncc2)n1)Nc1ccc(Cl)cc1	none (no result: GSTO1 inh, PAD4 inh, E coli Lon inh)
Cc1cccc(NS(=O)(=O)c2c(C)nc3scc(C)n3c2=O)c1	none
CC(=O)Nc1ccc(NC(=O)[C@H](C)NC(=O)c2ccco2)cc1	E coli Lon inh 52.8 | E coli Lon conf inactive
CCCCNC(=O)NCCCN1CCN(c2ccc(F)cc2)CC1	none (no result: GSTO1 inh, PAD4 inh, E coli Lon inh)
C#CCSc1nnc(-c2c[nH]c3ccccc23)n1C	none
CN(C)c1ccc(NS(=O)(=O)c2cc(Cl)ccc2Cl)cc1	none
CCOc1ccccc1OCC(=O)NN=C1CCCC(=O)C1	E coli Lon inh 35.9 (no result: GSTO1 inh) | E coli Lon conf inactive
CC1(C)CC(=O)C2=C(C1)OC(N)=C(C#N)C2c1cc2c(cc1[N+](=O)[O-])OCO2 (centres undefined)	PRMT1 FP inh 58.4, E coli Lon inh 103.7 | E coli Lon conf 80.3 | PRMT1 inh conf 30.7
COc1ccc(-c2[nH][nH]c(=O)c2NC(=O)c2ccccn2)cc1	none (no result: GSTO1 inh, PAD4 inh)
O=S(=O)(CC1NCc2ccccc21)NCCc1ccccc1 (centres undefined)	none (no result: GSTO1 inh, PAD4 inh, E coli Lon inh)
N#CC1=C(N)Oc2n[nH]c(-c3cccs3)c2C1c1ccncc1 (centres undefined)	none

Assay outcomes from PubChem BioAssay.
